PMC5269458 (Metallomics : integrated biometal science, 2017)
Converted amounts (≈) assume the structure as drawn. Read-outs that look alike come from different tables or passages of the source. Marks after values point to notes of the source that are not given here.

Experiments:
WT C. neoformans = assay: Fungicidal assay; format: cell-based, Cryptococcus neoformans; settings: 24 h in liquid culture, PyS 3 μM
[1] = tested on: ctr1Δctr4Δ mutant strain of C. neoformans; assay: Growth recovery of Cu-import deficient mutant in YPEG medium; format: cell-based, Cryptococcus neoformans; settings: YPEG medium without supplemental Cu, micromolar compound, 48 h
Stoichiometry with Cu [2] = format: binding; settings: 5% DMSO in universal buffer, pH 7.4
How it was run: (§1)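 Ligand–Cu mixtures were made in 5% DMSO in Britton–Robinson universal buffer, pH 7.4. Total metal plus ligand concentration was held constant while the Cu mole fraction was varied from 0.1 to 1.0, and samples were read by UV-vis. Ligand stocks were 100 mM in DMSO. For Cu(I), the buffer (0.04 M […], H3PO4, CH3CO2H) was deoxygenated, samples were prepared and measured anaerobically in a glove box, and stock concentration was set by BCA titration at 562 nm.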

Conditional Cu [3] = format: binding
[4] = tested on: wild-type C. neoformans H99; assay: Growth inhibition; format: cell-based, Cryptococcus neoformans; settings: for effect of added Ag(I) on MIC: 10 μM supplemental Ag(I); for effect of added Cu(II) on MIC: 10 μM supplemental Cu(II); for effect of added Fe(III) on MIC: 10 μM supplemental Fe(III); for effect of added Zn(II) on MIC: 10 μM supplemental Zn(II); for growth compared to no treatment at 48 h: 100 μM compound, no supplemental Cu; for effect of supplemental Cu on the growth inhibition by the compound: 1 mM Cu, high compound concentration (100 μM; CQ 50 μM)
[5] = tested on: C. neoformans wild type, H99 cells; format: cell-based, Cryptococcus neoformans; settings: SC medium
Stoichiometry with Cu [6] = format: binding; settings: 5% DMSO in universal buffer, pH 7.4, anaerobic
How it was run: as §1

Conditional Cu [7] = format: binding; remark: listed apart in the source
[8] = Calcein competition assay for Cu; format: binding; settings: 100 μM compound; HEPES pH 7.4 and SC medium pH 4.5
[9] = cited from earlier work
[10] = with 10 μM CuSO4, ThM above 6 μM
[11] = 10 μM ligand co-incubated with 10 μM CuSO4, 1 h
[12] = no supplemental Cu ([Cu] 0 mM), SC medium, 30 °C, 48 h
[13] = conditional, universal buffer pH 7.4, competition with PAR
[14] = negative log of free [Cu] at pH 7.4, total ligand 10 μM, total Cu 1 μM
[15] = supplemental [Cu] 0.01 mM (CuSO4), SC medium, 30 °C, 48 h
[16] = supplemental [Cu] 1 mM (CuSO4), SC medium, 30 °C, 48 h
[17] = conditional, universal buffer pH 7.4, competition with BCA

SMILES: [O-][n+]1ccccc1S [PyS, pyrithione]
- fungicidal or fungistatic activity (CFU) (WT C. neoformans; [10]): fungicidal
- fungicidal or fungistatic activity (CFU) (WT C. neoformans; without Cu, ThM 100 μM): fungicidal
- restoration of growth of ctr1Δctr4Δ mutant [1]: restored to near wild type levels
- stoichiometry with Cu(II) (Stoichiometry with Cu [2]): 2L:1Cu(II)
- Cu(II) log KML2 (Conditional Cu [3]; pH 7.4): ≥20 ^b
- pCu(II) (Conditional Cu [3]; pH 7.4): ≥15
- effect of added Ag(I) on MIC ([4]; 48 h): significantly lowered
- effect of added Cu(II) on MIC ([4]; 48 h): significant decrease
- effect of added Fe(III) on MIC ([4]; 48 h): did not significantly affect
- effect of added Zn(II) on MIC ([4]; 48 h): did not significantly affect
- MIC ([4]; Cryptococcus neoformans, 48 h, read-out: Minimum inhibitory concentration (MIC), supplemental [Cu] 1 mM (CuSO4), SC medium, 30 °C, 48 h): 6 µM (≈ 0.763 µg/mL)
- cell-associated Cu, Fe and Zn content ([5]; 10 μM ligand alone, 1 h): Metal accumulation did not occur
- cell-associated Cu, Fe and Zn content [5, 11]: hyper accumulation of Cu, Zn, and Fe
- stoichiometry with Cu(I) (Stoichiometry with Cu [6]): Bis complexes
- Cu(I) log KML2 (Conditional Cu [7]; pH 7.4): 17.1 ± 0.2
- pCu(I) (Conditional Cu [7]; pH 7.4): 12.9
- competition with calcein for Cu(II) [8]: able to compete effectively for Cu(II) at both pH values

SMILES: O=C(N/N=C/c1ccccc1O)c1ccncc1 [SIH, salicylaldehyde isonicotinoyl hydrazine]
- Minimum inhibitory concentration (MIC) [4, 12]: higher than 100 μM
- growth with compound in combination with Cu ([4]; with 1 mM Cu, SC medium, 48 h): inhibited growth slightly

SMILES: [SH-].[SH-].[S]=[Mo]=[S] [TTM, tetrathiomolybdate]
- growth compared to no treatment at 48 h ([4]; SC medium): decrease in growth
- effect of supplemental Cu on the growth inhibition by the compound [4]: reversed
- Minimum inhibitory concentration (MIC) [4, 12]: higher than 100 μM

SMILES: Cc1c(O)c(=S)ccn1C [ThDfp]
- restoration of growth of ctr1Δctr4Δ mutant [1]: unable to restore growth
- stoichiometry with Cu(II) (Stoichiometry with Cu [2]): 2L:1Cu(II)
- Cu(II) log KML2 (Conditional Cu [3]; [13]): ≥20 ^b
- pCu(II) (Conditional Cu [3]; [14]): ≥15
- growth compared to no treatment at 48 h ([4]; SC medium): decrease in growth
- effect of supplemental Cu on the growth inhibition by the compound [4]: reversed
- Minimum inhibitory concentration (MIC) [4, 12]: >100 µM
- Minimum inhibitory concentration (MIC) [4, 15]: >100 µM
- Minimum inhibitory concentration (MIC) [4, 16]: >100 µM
- cell-associated Cu, Fe and Zn content [5, 11]: did not dramatically alter cellular metal content
- cellular metal content compared to the other conditions ([5]; 10 μM ligand, 1 h): decreased cellular metal content
- stoichiometry with Cu(I) (Stoichiometry with Cu [6]): Bis complexes
- Cu(I) log KML2 (Conditional Cu [7]; [17]): 16.4 ± 0.2
- pCu(I) (Conditional Cu [7]; [14]): 12.2
- competition with calcein for Cu(II) [8]: able to compete effectively for Cu(II) at both pH values

SMILES: Cc1occc(=S)c1O [ThM, thiomaltol]
- fungicidal or fungistatic activity (CFU) (WT C. neoformans; [10]): fungicidal
- fungicidal or fungistatic activity (CFU) (WT C. neoformans; without Cu, ThM 100 μM): fungistatic
- restoration of growth of ctr1Δctr4Δ mutant [1]: restored to near wild type levels
- Cu(II) log KML2 (Conditional Cu [3]; [13]): ≥20 ^b
- pCu(II) (Conditional Cu [3]; [14]): ≥15
- effect of added Ag(I) on MIC ([4]; 48 h): no effect
- effect of added Cu(II) on MIC ([4]; 48 h): significant decrease
- effect of added Fe(III) on MIC ([4]; 48 h): did not significantly affect
- effect of added Zn(II) on MIC ([4]; 48 h): did not significantly affect
- Minimum inhibitory concentration (MIC) [4, 12]: >100 µM
- MIC in the presence of added Cu ([4]; range over low (10 μM) and high (1 mM) supplemental Cu, SC medium, 48 h): 6 to 25 µM
- Minimum inhibitory concentration (MIC) [4, 15]: 6 µM (≈ 0.853 µg/mL)
- Minimum inhibitory concentration (MIC) [4, 16]: 25 µM (≈ 3.55 µg/mL)
- cell-associated Cu, Fe and Zn content ([5]; 10 μM ligand alone, 1 h): Metal accumulation did not occur
- cell-associated Cu, Fe and Zn content [5, 11]: hyper accumulation of Cu, Zn, and Fe
- stoichiometry with Cu(I) (Stoichiometry with Cu [6]): Bis complexes
- Cu(I) log KML2 (Conditional Cu [7]; [17]): 16.4 ± 0.1
- pCu(I) (Conditional Cu [7]; [14]): 12.2
- competition with calcein for Cu(II) [8]: able to compete effectively for Cu(II) at both pH values

SMILES: O=C(O)c1cc(-c2cc(C(=O)O)c3ccccc3n2)nc2ccccc12.O=C(O)c1cc(-c2cc(C(=O)O)c3ccccc3n2)nc2ccccc12.[Cu+] [[Cu^I(BCA)2]^3−]
- Log K ([9]; constant in fitting model, universal buffer pH 7.4 with 5% DMSO): 17.7[45]

SMILES: O=C(O)c1ccc(-n2nc(-c3ccccc3O)nc2-c2ccccc2O)cc1 [deferasirox]
- growth compared to no treatment at 48 h ([4]; SC medium): decrease in growth
- effect of supplemental Cu on the growth inhibition by the compound [4]: reversed

SMILES: O=S(=O)([O-])c1ccc(-c2nnc(-c3ccccn3)nc2-c2ccc(S(=O)(=O)[O-])cc2)cc1.[Na+].[Na+] [ferrozine]
- log KFz2Cu ([9]; Cu(I) complex): 15.1
